Source: ChEMBL document CHEMBL1124397, “A novel class of "GABAergic" agents: 1-aryl-3-(aminoalkylidene)oxindoles” (J Med Chem, 1989)

Assays:
Mus musculus [1] = test: Activity to antagonise mercaptopropionic acid (MPA) induced convulsions in mouse after subcutaneous administration; the value ranges from 32-100; format: functional; settings: sc
Summary of the method: (§1)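 Male Swiss CD mice (17–21 g), fasted 18 h, in groups of five. […] One hour later MPA 32 mg/kg ip. Protection meant no convulsions during 10 min of observation.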

P23576 = test: Administered at a dose 320 umol/kg intraperitoneally before [3H]Flunitrazepam ([3H]-FNP) in mouse brain expressed as percent of control; format: functional, tissue-based
P23576, sequence (P23576 whole entry): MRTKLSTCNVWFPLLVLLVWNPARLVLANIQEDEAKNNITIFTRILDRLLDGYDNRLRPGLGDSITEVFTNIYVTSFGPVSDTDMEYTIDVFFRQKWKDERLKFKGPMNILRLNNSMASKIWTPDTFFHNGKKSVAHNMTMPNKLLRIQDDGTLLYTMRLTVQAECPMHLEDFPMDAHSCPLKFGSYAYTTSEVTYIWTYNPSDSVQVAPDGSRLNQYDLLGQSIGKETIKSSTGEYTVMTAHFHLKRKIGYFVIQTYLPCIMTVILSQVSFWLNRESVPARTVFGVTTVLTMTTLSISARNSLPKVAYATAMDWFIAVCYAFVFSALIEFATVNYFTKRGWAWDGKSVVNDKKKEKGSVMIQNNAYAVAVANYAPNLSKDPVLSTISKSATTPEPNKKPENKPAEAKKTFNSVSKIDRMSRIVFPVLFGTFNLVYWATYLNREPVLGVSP
Summary of the method: (§2)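 Mice in groups of five received test compound or vehicle ip 1 h before 200 μCi/kg [3H]FNP iv and were killed 20 min later. Brains were homogenized in 40 volumes of ice-cold 50 mM Tris-HCl pH 7.7. Triplicate 1.0-mL samples were filtered on glass fiber, washed with cold buffer and counted. Bound FNP is given as % of vehicle-treated mice.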

Mus musculus [2] = test: Activity to antagonise mercaptopropionic acid (MPA) induced convulsions in mouse after intraperitoneal administration; format: functional; settings: ip
Mus musculus [3] = test: Compound was tested for enhancement of [3H]Flunitrazepam ([3H]FNP) binding to mouse brain after intraperitoneal administration at a dose of 32uM/kg, expressed as percent of control; format: functional; summary of the method: as §2
[4] = (§3) Toxicity was measured in mouse by intraperitoneal administration; settings: in vivo, ip
Summary of the method: (§4)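 Mouse LD50 in mg/kg after sc or ip dosing, by the route named in each line.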

Mus musculus [5] = test: Compound was tested for enhancement of [3H]Flunitrazepam ([3H]FNP) binding to mouse brain after intraperitoneal administration at a dose of 10 uM/kg, expressed as percent of control; format: functional; summary of the method: as §2
[6] = target: GABA-A receptor; anion channel (Rattus norvegicus) (UniProt O09028+P15431+P18506+P18508+P19969+P20236+P23574+P23576+P28471+P28473+P30191+P62813+P63079+P63138+Q91ZM7+Q9ES14); test: Antagonism of mercaptopropionic acid (MPA) induced convulsions in mouse; format: functional, organism-based
[7] = Toxicity measured in mouse by subcutaneous administration; format: organism-based; settings: in vivo, sc; summary of the method: as §4
Mus musculus [8] = test: Compound was tested for enhancement of [3H]flunitrazepam ([3H]-FNP) binding to mouse brain after intraperitoneal administration at a dose of 100uM/kg, expressed as percent of control; format: functional; summary of the method: as §2
Mus musculus [9] = test: Activity tested to antagonise cyclic GMP after administration of isoniazid in mouse brain; format: functional
Mus musculus [10] = test: Ability to displace [3H]Flunitrazepam ([3H]-FNP) binding to mouse brain after intraperitoneal administration at a dose […]; format: functional
Mus musculus [11] = test: Ability to displace [3H]Flunitrazepam ([3H]FNP) binding to mouse brain after intraperitoneal administration at a dose 32uMl/kg, expressed as percent of control; format: functional; summary of the method: as §2
Mus musculus [12] = test: Activity to antagonise cyclic GMP after administration of isoniazid in mouse brain; value ranges from 0.3-1; format: functional
Mus musculus [13] = test: Compound was tested for enhancement of [3H]Flunitrazepam ([3H]-FNP) binding to mouse brain after intraperitoneal administration at a dose of 3.2uM/kg, expressed as percent of control; format: functional; summary of the method: as §2
Mus musculus [14] = test: Activity to antagonise mercaptopropionic acid (MPA) induced convulsions in mouse after subcutaneous administration; value ranges from 3.2-5.6; format: functional; settings: sc; summary of the method: as §1
[15] = Ability to displace [3H]flunitrazepam ([3H]-FNP) binding to mouse brain after intraperitoneal administration at a dose 320 umol/kg; format: functional, organism-based; settings: at 320 µmol/kg
Summary of the method: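 Mice in groups of five got test agent or vehicle ip 1 h before iv [3H]FNP at 200 μCi/kg, then were killed 20 min later by cervical dislocation. Brains were frozen and homogenized in 40 volumes of ice-cold 50 mM Tris-HCl pH 7.7. Triplicate samples were filtered on glass fiber, washed with cold buffer and counted. Bound label is expressed as % of vehicle-treated mice.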

Mus musculus [16] = test: Activity to antagonise cyclic GMP after administration of isoniazid in mouse brain; value ranges from 0.1-0.3; format: functional
Mus musculus [17] = test: Compound was tested for enhancement of [3H]Flunitrazepam ([3H]FNP) binding to mouse brain after intraperitoneal administration at a dose of 1000uM/kg, expressed as percent of control; format: functional
Summary of the method: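 Groups of five mice got the test compound or vehicle ip at the stated dose, 1 h (60 min) before iv [3H]FNP at 200 μCi/kg. Mice were killed by cervical dislocation 20 min after [3H]FNP. Brains were frozen, weighed and homogenized in 40 volumes ice-cold 50 mM Tris-HCl pH 7.7. Triplicate 1.0-mL samples were filtered on glass fiber and washed with cold buffer. Bound radioactivity was counted and expressed as % of vehicle-treated mice.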

Mus musculus [18] = test: as §3; format: organism-based; settings: in vivo, ip
Summary of the method: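 Mice were dosed intraperitoneally and observed for 7 days after drug administration to estimate the LD50.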

Mus musculus [19] = test: Activity to antagonise mercaptopropionic acid (MPA) induced convulsions in mouse after subcutaneous administration; format: functional; settings: sc; summary of the method: as §1
[20] = Toxicity was measured in mouse by intraperitoneal administration; value ranges from 3.2-10; settings: in vivo, ip; summary of the method: as §4

## COc1cccc(N2C(=O)/C(=C3/CCCN3C)c3ccccc32)c1
Mus musculus [1]
  ED50: 100 mg/kg
P23576
  Control: 214%

## CN1CCC/C1=C1/C(=O)N(c2cccc(Cl)c2)c2ccccc21
Mus musculus [2]
  ED50: ~3.2 mg/kg
P23576
  Control: 192%
Mus musculus [3]
  Control: 105%
[4]
  LD50: > 320 mg/kg
Mus musculus [5]
  Control: 105%
[6]
  ED50: > 100 mg/kg
[7]
  LD50: > 1000 mg/kg
Mus musculus [8]
  Control: 132%

## CN1C(=O)CN=C(c2ccccc2)c2cc(Cl)ccc21 [DIAZEPAM]
Mus musculus [9]
  ED50: < 0.9 mg/kg
[6]
  ED50: 0.7 mg/kg
Mus musculus [10]
  Control: 66%

## COc1ccc(N2C(=O)/C(=C3/CCCN3C)c3ccccc32)cc1
Mus musculus [11]
  Control: 103%
Mus musculus [2]
  ED50: ~3.2 mg/kg
Mus musculus [12]
  ED50: 1 mg/kg
P23576
  Control: 211%
Mus musculus [3]
  Control: 125%
[4]
  LD50: > 320 mg/kg
Mus musculus [13]
  Control: 105%
[7]
  LD50: > 1000 mg/kg
Mus musculus [14]
  ED50: 5.6 mg/kg
Mus musculus [8]
  Control: 192%

## CN(C)/C=C1\C(=O)N(c2ccc(Cl)c(Cl)c2)c2ccccc21
[15]
  [3H]flunitrazepam binding: 144%
[6]
  ED50: > 100 mg/kg
Mus musculus [16]
  ED50: 0.1 mg/kg

## CCCC(CCC)C(=O)[O-].[Na+] [VALPROATE SODIUM]
[4]
  LD50: > 1000 mg/kg
Mus musculus [17]
  Control: 128%
[6]
  ED50: 212 mg/kg
[7]
  LD50: > 1000 mg/kg

## CCCCNc1c(C(=O)OCC)c(C)nc2c1cnn2CC [TRACAZOLATE]
Mus musculus [18]
  ED50: > 1000 mg/kg
Mus musculus [9]
  ED50: ~3 mg/kg
Mus musculus [19]
  ED50: > 100 mg/kg

## NCc1cc(O)no1 [MUSCIMOL]
[20]
  LD50: 3.2 mg/kg
Mus musculus [9]
  ED50: 1.5 mg/kg
[7]
  LD50: 4.2 mg/kg
Mus musculus [19]
  ED50: 0.7 mg/kg
